Active and inactive are the calls of the source. The calls are words filed in the database; no cut-off is given here.
Tests used:
[1] = biological target: T1, Potassium/sodium hyperpolarization-activated cyclic nucleotide-gated channel 1 (Homo sapiens) (UniProt O60741); assay: Inhibition of RFP-fused human HCN1 transfected in HEK-293T cells at 100 uM at holding potential of -110 mV under dark condition by whole cell patch clamp electrophysiology; assay type: cell-based
T1 sequence (whole entry): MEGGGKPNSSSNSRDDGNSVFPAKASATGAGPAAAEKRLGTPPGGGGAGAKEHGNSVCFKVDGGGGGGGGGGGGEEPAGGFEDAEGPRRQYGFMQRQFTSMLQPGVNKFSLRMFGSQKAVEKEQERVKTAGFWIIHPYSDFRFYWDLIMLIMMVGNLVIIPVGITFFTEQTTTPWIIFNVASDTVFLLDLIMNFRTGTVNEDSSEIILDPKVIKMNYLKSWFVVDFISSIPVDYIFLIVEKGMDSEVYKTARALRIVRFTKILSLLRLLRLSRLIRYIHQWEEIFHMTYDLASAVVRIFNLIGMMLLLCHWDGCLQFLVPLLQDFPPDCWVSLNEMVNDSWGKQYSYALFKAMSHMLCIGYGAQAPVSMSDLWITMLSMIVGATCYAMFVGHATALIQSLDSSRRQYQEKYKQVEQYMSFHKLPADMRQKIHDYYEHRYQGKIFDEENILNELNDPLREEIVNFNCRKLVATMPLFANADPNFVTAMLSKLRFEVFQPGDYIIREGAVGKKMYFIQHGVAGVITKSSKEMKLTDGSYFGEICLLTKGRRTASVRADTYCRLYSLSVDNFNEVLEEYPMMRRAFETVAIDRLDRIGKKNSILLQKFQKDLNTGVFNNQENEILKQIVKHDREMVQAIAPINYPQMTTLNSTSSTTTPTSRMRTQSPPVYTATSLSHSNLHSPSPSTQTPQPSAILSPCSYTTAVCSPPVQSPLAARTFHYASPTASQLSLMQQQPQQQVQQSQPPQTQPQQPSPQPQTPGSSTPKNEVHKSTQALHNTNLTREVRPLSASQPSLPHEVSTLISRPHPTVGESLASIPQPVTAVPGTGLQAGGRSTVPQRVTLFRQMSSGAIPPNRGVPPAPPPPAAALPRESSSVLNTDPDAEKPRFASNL
Method in brief: (§1)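 RFP-hHCN1 transiently expressed in HEK293T; whole-cell patch clamp at room temperature, 5 kHz sampling, 1 kHz filter. Steps to -110 mV (1.8 s) and +5 mV (0.5 s) every 5.5 s from -20 mV holding. Compound added to extracellular solution by perfusion, either in the dark, pre-illuminated (395 nm 0.5 mW/mm2, or 440 nm 1 mW/mm2 for 1 min) or illuminated during perfusion. Fractional block = current reduction/control current; mean ± SEM.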

[2] = biological target: T1, Potassium/sodium hyperpolarization-activated cyclic nucleotide-gated channel 1 (Homo sapiens); assay: Inhibition of RFP-fused human HCN1 transfected in HEK-293T cells at 30 uM at holding potential of -110 mV pre-exposed with 0.5 mW/mm2 of UV light irradiation at 395 nm by whole cell patch clamp electrophysiology; assay type: cell-based; method in brief: as §1
[3] = biological target: T1, Potassium/sodium hyperpolarization-activated cyclic nucleotide-gated channel 1 (Homo sapiens); assay: Inhibition of RFP-fused human HCN1 transfected in HEK-293T cells at 30 uM at holding potential of -110 mV with 0.5 mW/mm2 of UV light irradiation exposure at 395 nm by whole cell patch clamp electrophysiology; assay type: cell-based; method in brief: as §1
[4] = biological target: T1, Potassium/sodium hyperpolarization-activated cyclic nucleotide-gated channel 1 (Homo sapiens); assay: Inhibition of RFP-fused human HCN1 transfected in HEK-293T cells at 30 uM at holding potential of -110 mV pre-exposed with 0.5 mW/mm2 of UV light irradiation at 395 nm by whole cell patch clamp electrophysiology relative to IVA; assay type: cell-based; method in brief: as §1
[5] = biological target: T1, Potassium/sodium hyperpolarization-activated cyclic nucleotide-gated channel 1 (Homo sapiens); assay: Inhibition of RFP-fused human HCN1 transfected in HEK-293T cells at 30 uM at holding potential of -110 mV with 0.5 mW/mm2 of UV light irradiation exposure at 395 nm by whole cell patch clamp electrophysiology relative to IVA; assay type: cell-based; method in brief: as §1
[6] = biological target: T1, Potassium/sodium hyperpolarization-activated cyclic nucleotide-gated channel 1 (Homo sapiens); assay: Inhibition of RFP-fused human HCN1 transfected in HEK-293T cells at 30 uM at holding potential of -110 mV with 1 mW/mm2 of blue light irradiation exposure at 440 nm by whole cell patch clamp electrophysiology relative to IVA; assay type: cell-based; method in brief: as §1
[7] = biological target: T1, Potassium/sodium hyperpolarization-activated cyclic nucleotide-gated channel 1 (Homo sapiens); assay: Inhibition of RFP-fused human HCN1 transfected in HEK-293T cells at 100 uM at holding potential of -110 mV pre-exposed with 1 mW/mm2 of blue light irradiation at 440 nm by whole cell patch clamp electrophysiology relative to IVA; assay type: cell-based; method in brief: as §1
[8] = biological target: T1, Potassium/sodium hyperpolarization-activated cyclic nucleotide-gated channel 1 (Homo sapiens); assay: Inhibition of RFP-fused human HCN1 transfected in HEK-293T cells at 100 uM at holding potential of -110 mV with 1 mW/mm2 of blue light irradiation exposure at 440 nm by whole cell patch clamp electrophysiology relative to IVA; assay type: cell-based; method in brief: as §1
Neuron [9] = assay: Inhibition of HCN in mouse brain neuron assessed as reduction of hyperpolarization-activated current (Ih) at 30 to 100 uM at holding potential of -70 to -120 mV with UV light irradiation at 365 nm by whole cell patch clamp electrophysiology; assay type: tissue-based; conditions: dose 30-100 µM
Method in brief: (§2)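 Dendritic whole-cell recordings on L5 neurons of medial prefrontal cortex in acute slices from male mice (2-3 months), aCSF at 32-34 °C with D-APV, DNQX, CGP and gabazine. Ih evoked by steps to -120 mV (1.8 s) then +5 mV (0.15 s) from -70 mV holding. Compound bath-perfused at 30 or 100 μM with 365 nm illumination of the slice (23.5 mW); steady-state current compared before and at full effect; paired t-test.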

[10] = Drug accumulation in human HEK-293T cells transfected with RFP-fused human HCN1 assessed as increase in fluorescent signal at 30 uM incubated for 15 mins by fluorescent microscopic analysis; assay type: ADME, cell-based; conditions: 0.25 h
Method in brief: (§3)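 HEK293T cells incubated with 30 μM compound in buffer for 15 min, or perfused for 5 min. Intracellular autofluorescence (excitation 405 nm, emission 518 nm) imaged by fluorescence microscopy, with images taken during 10 min of washout.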

[11] = Drug accumulation in human HEK-293T cells transfected with RFP-fused human HCN1 assessed as increase in fluorescent signal at 30 uM measured for 25 mins by fluorescent microscopic analysis; assay type: ADME, cell-based; method in brief: as §3
HEK-293T = assay: Cytotoxicity against human HEK-293T cells assessed as reduction in cell viability at 100 uM incubated upto 48 hrs by live/dead TM red staining based fluorescent microscopic analysis; assay type: toxicity
Method in brief: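 HEK293T cells in DMEM high-glucose with 10% FBS and 1% PenStrep, treated at 80-90% confluency with 100 μM compound added to growth medium; untreated and 0.5% DMSO controls, heat-killed (60 °C, 20 min) positive control. After 8, 16, 24 or 48 h, cells detached, stained with LIVE-DEAD NearIF in PBS, imaged at 640 nm excitation; dead cells counted in three random quadrants per triplicate.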

[12] = In vivo inhibition of HCN4 in Zebrafish larvae assessed as reduction in heart rate at 1 mM administered at 48 hpf along with 0.5 mW/mm2 of UV light irradiation exposure at 365 nm measured upto 60 mins (reference value: 84 +/- 1 %); assay type: functional, Danio rerio
[13] = In vivo inhibition of HCN4 in Zebrafish larvae assessed as reduction in heart rate at 1 mM administered at 48 hpf along with 2 mW/mm2 of blue light irradiation exposure at 436 nm measured upto 60 mins (reference value: 80 +/- 1 %); assay type: functional, Danio rerio
[14] = Solubility of compound in HEPES buffer at pH 7.4 by UV-Visible spectra analysis; assay type: physicochemical
[15] = Fluorescence property of compound in HEPES buffer at pH 7.4 assessed as quantum yield at 1.5 mM under irradiation with 365 nm light by UV-Visible spectra analysis; assay type: physicochemical; conditions: pH 7.4, 1500 µM
[16] = Fluorescence property of compound in HEPES buffer at pH 7.4 assessed as quantum yield at 1.5 mM under irradiation with 395 nm light by UV-Visible spectra analysis; assay type: physicochemical; conditions: pH 7.4, 1500 µM
[17] = Fluorescence property of compound in HEPES buffer at pH 7.4 assessed as quantum yield at 1.5 mM under irradiation with 440 nm light by UV-Visible spectra analysis; assay type: physicochemical; conditions: pH 7.4, 1500 µM
[18] = Stability in human plasma at 40 mM incubated upto 24 hrs by UV-HPLC analysis; assay type: ADME, cell-free; conditions: 1000 µM, in the assay text read “1 mM” for “40 mM”
Method in brief: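 A 40 mM stock was added to human plasma (10 into 390 parts) and incubated at 37 °C for 24 h, in duplicate. At time points, aliquots were quenched in 3 volumes of cold acetonitrile, centrifuged at 4 °C for 10 min, filtered and analysed by HPLC-UV (C18, TFA water/acetonitrile gradient, detection at 280 nm).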

[19] = biological target: T1, Potassium/sodium hyperpolarization-activated cyclic nucleotide-gated channel 1 (Homo sapiens); assay: Inhibition of RFP-fused human HCN1 transfected in HEK-293T cells at 100 uM at holding potential of -110 mV under UV light exposure by whole cell patch clamp electrophysiology; assay type: cell-based; method in brief: as §1
Neuron [20] = assay: Inhibition of HCN in mouse brain neuron assessed as reduction of hyperpolarization-activated current (Ih) at 100 uM at holding potential of -70 to -120 mV with UV light irradiation at 365 nm by whole cell patch clamp electrophysiology; assay type: tissue-based; method in brief: as §2
Neuron [21] = assay: Inhibition of HCN in mouse brain neuron assessed as reduction of hyperpolarization-activated current (Ih) at 30 uM at holding potential of -70 to -120 mV with UV light irradiation at 365 nm by whole cell patch clamp electrophysiology; assay type: tissue-based; method in brief: as §2

| Compound | inhibition [1] | solubility [14] | Activity [15] | Activity [16] | Activity [17] | Activity (HEK-293T) | inhibition (INH) [12] | inhibition (INH) [13] | further results |
| --- | --- | --- | --- | --- | --- | --- | --- | --- | --- |
| COc1cc2c(cc1OC)CC(=O)N(CCC[N+](C)(Cc1ccc3ccc(O)c(Br)c3n1)C[C@H]1Cc3cc(OC)c(OC)cc31)CC2.[OH-] (stereo not given in full) | – | 430 µM | 0.073 | 0.034 | 0.062 | – | 49% | 51% | Stability [18]: Stable |
| OCc1ccc2ccc(O)c(Br)c2n1 | inactive | – | – | – | – | Non-Toxic | – | – | inhibition [19]: inactive; inhibition (Neuron [20]): inactive |
| COc1cc2c(cc1OC)CC(=O)N(CCCN(C)C[C@H]1Cc3cc(OC)c(OC)cc31)CC2 | – | – | – | – | – | – | – | – | inhibition (Neuron [21]): Active |

Second part, led by results:

| inhibition [1] | solubility [14] | Activity [15] | Activity [16] | Activity [17] | Compound | Activity (HEK-293T) | inhibition (INH) [12] | inhibition (INH) [13] | further results |
| --- | --- | --- | --- | --- | --- | --- | --- | --- | --- |
| inactive | – | – | – | – | COc1cc2c(cc1OC)CC(=O)N(CCC[N+](C)(Cc1ccc3ccc(O)c(Br)c3n1)C[C@H]1Cc3cc(OC)c(OC)cc31)CC2 (stereo not given in full) | – | – | – | inhibition [2]: Active; inhibition [3]: Active; inhibition [4]: 95%; inhibition [5]: 85%; inhibition [6]: 65%; inhibition [7]: 85%; inhibition [8]: 85%; inhibition (Neuron [9]): Active |
| – | 550 µM | 0.091 | 0.041 | 0.051 | COc1cc2c(cc1OC)CC(=O)N(CCC[N+](C)(Cc1ccc3ccc(O)c(Br)c3n1)C[C@H]1Cc3cc(OC)c(OC)cc31)CC2.CS(=O)(=O)[O-] (stereo not given in full) | Non-Toxic | 51% | 49% | Drug uptake [10]: Active; Drug uptake [11]: Active |
